Consider 15 molecules from ChEMBL document CHEMBL3588778, “Synthesis and biological evaluation of spirocyclic antagonists of CCR2 (chemokine CC receptor subtype 2)” (Bioorg Med Chem, 2015).

Assay [1] has as its target T1, C-C chemokine receptor type 2 (Homo sapiens, UniProt P41597). The experiment in a line: Antagonist activity against human CCR2B expressed in Chem-1 cells assessed as inhibition of human CCL2-induced intracellular calcium flux incubated for 10 mins by Fluo-4 AM dye based intracellular calcium flux assay. Format: functional, cell-based. A general note: Calcium assays in cells follow changes in intracellular calcium, usually with a dye or a luminescent sensor.
Target sequence in this assay (P41597 whole entry): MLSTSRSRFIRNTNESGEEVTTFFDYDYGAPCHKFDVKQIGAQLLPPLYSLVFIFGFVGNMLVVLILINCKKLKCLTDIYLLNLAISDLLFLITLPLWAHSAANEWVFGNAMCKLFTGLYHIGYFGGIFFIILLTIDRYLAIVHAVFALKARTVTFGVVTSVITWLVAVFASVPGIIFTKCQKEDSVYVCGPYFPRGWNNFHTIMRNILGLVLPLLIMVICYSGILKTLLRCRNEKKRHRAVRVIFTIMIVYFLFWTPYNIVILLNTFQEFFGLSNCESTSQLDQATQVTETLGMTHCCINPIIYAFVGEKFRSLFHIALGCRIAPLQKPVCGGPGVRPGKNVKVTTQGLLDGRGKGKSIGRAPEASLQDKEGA

Assay [2] has as its target C-C chemokine receptor type 2 (Mus musculus, UniProt P51683). The experiment in a line: Antagonist activity against mouse CCR2B expressed in human U2OS cells co-expressing beta-arrestin assessed as inhibition of mouse CCL2-induced beta-arrestin recruitment pre-incubated for 10 mins before mouse CCL2 stimulation for 90 mins by luminescence based assay. Format: cell-based.

Assay [3] addresses T1, C-C chemokine receptor type 2. The experiment in a line: Displacement of [125I]-CCL2 from human CCR2 expressed in U2OS cells at 1 uM incubated for 150 mins by scintillation spectrometry. Format: cell-based. A digest of the protocol:
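Membranes (15 µg protein) from U2OS cells stably expressing human CCR2 were incubated with 0.1 nM 125I-CCL2 for 150 min at 37 C. Buffer was 50 mM Tris-HCl pH 7.4 with 5 mM MgCl2 and 0.1% CHAPS. Test compound was 1 µM and nonspecific binding was defined with 10 µM INCB3344. Bound ligand was separated by filtration on PEI-coated GF/B filters and counted by scintillation. Result given as % displacement.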
(In a radioligand displacement assay an active substance lowers the binding of a labelled ligand.)
Target sequence in this assay (P41597 whole entry, looked up): as the sequence (P41597 whole entry) above

The target is the same in assay [4]. The experiment in a line: Displacement of [125I]-CCL2 from human CCR2 expressed in U2OS cells incubated for 150 mins by scintillation spectrometry. Format: cell-based.
Target sequence in this assay (P41597 whole entry): as above

The structures appear in SMILES notation.

Chain of C-C chemokine receptor type 2 (Mus musculus, UniProt P51683) (P51683 whole entry): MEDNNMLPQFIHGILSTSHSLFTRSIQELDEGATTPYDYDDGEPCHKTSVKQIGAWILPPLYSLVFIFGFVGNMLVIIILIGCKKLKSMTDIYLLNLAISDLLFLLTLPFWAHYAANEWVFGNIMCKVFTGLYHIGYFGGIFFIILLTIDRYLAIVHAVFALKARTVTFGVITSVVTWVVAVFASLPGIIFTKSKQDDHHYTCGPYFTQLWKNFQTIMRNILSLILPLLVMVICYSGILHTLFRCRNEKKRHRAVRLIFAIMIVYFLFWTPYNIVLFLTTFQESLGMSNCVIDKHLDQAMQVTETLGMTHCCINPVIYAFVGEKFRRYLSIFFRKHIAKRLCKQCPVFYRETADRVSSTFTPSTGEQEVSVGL

By IC50 is commonly meant the midpoint of a concentration-inhibition curve. A word on the inhibition: it is the relative decrease from the control value, in per cent. For the molecule `CC1Cc2ccccc2C2(CCN(CCCC(=O)NCc3cc(F)cc(C(F)(F)F)c3)CC2)O1` (stereo not given), the IC50 in assay [1] was 12 µM; in assay [2], more than 30 µM. Moreover, the inhibition in assay [3] is -10%.
Regarding `O=C(NCc1cc(F)cc(C(F)(F)F)c1)C(CCN1CCC2(CC1)OCCc1cc(O)ccc12)c1ccc(F)cc1` (stereo not given), the IC50 was 6.1 µM in assay [1] and more than 30 µM in assay [2].
As to `O=C(CCCN1CCC2(CC1)OCCc1ccccc12)NCc1cc(C(F)(F)F)cc(C(F)(F)F)c1`, the figures for the IC50 in assay [1] and in assay [2] were 0.684 µM and 24 µM, respectively. The inhibition in assay [3] worked out at 10%.
For `COc1ccc2c(c1)CCOC21CCN(CCCC(=O)NCc2cc(F)cc(C(F)(F)F)c2)CC1`, the IC50 in assay [1] was 0.318 µM; in assay [2], more than 30 µM. The inhibition in assay [3] is -1%.
Take `CC1Cc2ccccc2C2(CCN(CCCC(=O)NCc3cc(C(F)(F)F)cc(C(F)(F)F)c3)CC2)O1` (stereo not given): the IC50 in assay [1] was 7.54 µM; in assay [2], 7.9 µM.
Consider `O=C(NCc1cc(C(F)(F)F)cc(C(F)(F)F)c1)C(CCN1CCC2(CC1)OCCc1ccccc12)C1CC1` (stereo not given), for which the IC50 in assay [1] is 0.017 µM; in assay [2], 3.3 µM.
On to `O=C(NCc1cc(C(F)(F)F)cc(C(F)(F)F)c1)C(CCN1CCC2(CC1)OCCc1ccccc12)c1ccc(F)cc1` (stereo not given), for which the figures for the IC50 in assay [1] and in assay [2] were 0.089 µM and 11.2 µM, respectively. In addition, the inhibition in assay [3] turned out to be 25%.
In the same order, the values of `CC1Cc2ccccc2C2(CCN(CCC(C(=O)NCc3cc(F)cc(C(F)(F)F)c3)c3ccc(F)cc3)CC2)O1` (stereo not given) are 1.6 µM, 8.01 µM and 9%.
As a reminder, the Ki is a dissociation constant, usually derived from enzyme kinetics or from competition with a known ligand. A lower Ki goes with a stronger hold on the target. In the case of `Cc1ccc(-c2ccc3c(c2)C=C(C(=O)Nc2ccc(C[N+](C)(C)C4CCOCC4)cc2)CCC3)cc1`, in assay [2], the IC50 turned out to be 23 µM. The Ki in assay [4] was determined as 0.002 µM.
In the case of `O=C(NCc1cc(F)cc(C(F)(F)F)c1)C(CCN1CCC2(CC1)OCCc1ccccc12)c1ccc(F)cc1` (stereo not given), the IC50 in assay [1] turned out to be 0.173 µM; in assay [2], 3.63 µM. Also, in assay [3], the inhibition is 7%.
In the same order, the values of `COc1ccc2c(c1)CCOC21CCN(CCCC(=O)NCc2cc(C(F)(F)F)cc(C(F)(F)F)c2)CC1` are 1.24 µM, 18 µM and 1%.
As to `O=C(CCCN1CCC2(CC1)OCCc1ccccc12)NCc1cc(F)cc(C(F)(F)F)c1`, the figures for the IC50 in assay [1] and in assay [2] were 0.18 µM and more than 30 µM, respectively. The inhibition in assay [3] came out at 4%.
The corresponding values for `CC1Cc2ccccc2C2(CCN(CCC(C(=O)NCc3cc(C(F)(F)F)cc(C(F)(F)F)c3)c3ccc(F)cc3)CC2)O1` (stereo not given) are 0.462 µM, 3.67 µM and 0%.
`COc1ccc2c(c1)CCOC21CCN(CCC(C(=O)NCc2cc(C(F)(F)F)cc(C(F)(F)F)c2)c2ccc(F)cc2)CC1` (stereo not given): the figures for the IC50 in assay [1] and in assay [2] were 0.163 µM and 4.16 µM, respectively.
As for `COc1ccc2c(c1)CCOC21CCN(CCC(C(=O)NCc2cc(F)cc(C(F)(F)F)c2)c2ccc(F)cc2)CC1` (stereo not given), the IC50 in assay [1] is 0.353 µM; in assay [2], 4.63 µM. In assay [3], the inhibition is -7%.
